Bioassay records as filed in PubChem.
An excerpt weighted towards active compounds, which were near 3.3% of everything screened.
ABCG2 block: blocks JC-1 efflux by human ABCG2 transporter. inhibition, % at 6.6 µM. IgMXP3 cells, flow cytometry. hit rate 0.1% among 190,000. Q9UNQ0;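 active = inhibition above 80%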
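Measure – % inhibition of efflux relative to nicardipine and DMSO · Test system – ABCG2 IgMXP3 and barcoded ABCB1 CCRF-Adr cell mix · Control set – nicardipine as high control, DMSO as low control · Compound – one concentration, 6.6 µM final · Signal – flow cytometry of retained JC-1 fluorescence · Timing – 10 min exposure at 25 °C with rotation, no wash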
ROMK primary: modulators of human ROMK potassium channel. P48048. Tet-inducible ROMK, thallium flux fluorescence; actives lie on both sides. hit rate 2% among 130,000. B-score at 10 µM. AID 1918;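 active = signal ratio slope over the read window, or its plate-corrected B-score, at least 3 SD from the plate mean, either direction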;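 also: B-score of the F/F0 ratio slope over 7 to 12 s after thallium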
Cl transport mod: modulates chloride dependent transport by human KCC2. Q9H2X9. KCC2 cells, thallium flux FluoZin-2 fluorescence. B-score of Tl+ flux slope (higher = more flux/activation; lower = inhibition) at 10 µM. hit rate 2.2% among 190,000;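 active = thallium flux slope and its plate-corrected score both differing from the plate sample mean at a set confidence after two filtering rounds, in either direction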;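 also: slope of fluorescence scaled to starting intensity during 10 to 20 s after thallium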
PMI act satM6P: PMI (human) activation, high substrate. P34949. coupled PMI enzyme assay, resazurin fluorescence, 20 min; hits give high values; 1 = untreated enzyme, 0 = substrate-free blank. activation factor at 20 µM. hit rate 0.34% among 190,000;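 active = activation factor of 2 or more at 20 µM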
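Material: human phosphomannose isomerase with PGI, G6PDH, diaphorase coupling enzymes. Quantity: 15 ng/mL PMI. Medium: HEPES pH 7.4 buffer with MgCl2 and Tween-20. Reagent: Near-saturating mannose-6-phosphate, 1.0 mM. Compound: 20 µM single dose. Times: enzyme reaction with compound 20 min at room temperature. Detection: resorufin fluorescence at Ex 544/Em 590 nm.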
PMI activator: phosphomannose isomerase (human) activation; P34949; activation factor at 20 µM; purified human PMI, coupled resazurin fluorescence, 20 min; hits give high values; 1 = vehicle control, 0 substrate-free wells; AID 1214; hit rate 0.005% among 190,000;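 active = activation factor of 2 or more at 20 µM, relative to plate controls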
ABCB1 inh: inhibitors of human ABCB1 transporter, ABCG2 counter-screen; CCRF-Adr cells, JC-1 efflux, flow cytometry; inhibition, % at 6.6 µM; hit rate 0.067% among 190,000; in the data active = inhibition above about 40%;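 also: higher value means more JC-1 retained so stronger ABCB1 efflux block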
KCC2 sec1: KCC2 (human) modulation, secondary assay; AID 1713; hit rate 15% among 3,700; normalised thallium flux (F/F0 slope) at 10 µM; HEK293-KCC2, thallium flux, FluoZin2 fluorescence; hits give high values; shares compounds with Cl transport mod;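 active = thallium flux slope above the same plate's solvent-only control mean plus 3 SD; inconclusive = the two replicate wells disagree; inactive = no significant difference from solvent-only control wells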
KCC2 bumet counter: thallium flux despite bumetanide block in KCC2 cells, secondary assay 3; hit rate 49% among 3,700; shares compounds with Cl transport mod; HEK293-KCC2 + bumetanide/ouabain, thallium flux FluoZin2; hits give high values; normalized thallium flux at 10 µM;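 active = thallium entry rate above the same plate's blocked-transporter control wells by more than 3 SD; inconclusive = the two repeat wells disagree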;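 also: raw slope of fluorescence over initial fluorescence between 10 and 20 s after thallium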
KCC2 secondary2: KCC2 (human) modulation, second secondary assay; hit rate 23% among 3,700; shares compounds with Cl transport mod; normalized thallium flux at 10 µM; HEK293-KCC2, thallium flux FluoZin2 fluorescence; actives lie on both sides; F/F0 rise rate, 10–20 s post-thallium;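 active = thallium flux slope more than 3 SD above or below the plate's solvent-only control mean, mostly below; inconclusive = the two repeat wells disagreed; inactive = no significant shift from solvent-only controls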
HEK counter1: parental HEK flux effect, counter-screen | AID 1716 | HEK293 parental cells, thallium flux FluoZin2, ouabain; baseline-ratio fluorescence slope, 10–20 s after thallium | hit rate 46% among 3,700 | shares compounds with Cl transport mod | thallium flux rate (normalised fluorescence) at 10 µM;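 active = thallium flux rate significantly above the same plate's solvent-only control wells, beyond their mean plus 3 SD; inconclusive = the two replicate wells gave conflicting results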
KCC2 ouabain: KCC2 (human) modulation, ouabain retest; shares compounds with Cl transport mod; HEK293-KCC2, thallium flux FluoZin2 fluorescence; bidirectional: low = inhibitor, high = activator; raw Tl+ flux slope (below DMSO = inhibition, above = activation) at 10 µM; hit rate 48% among 3,700; AID 1717;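 active = thallium flux slope beyond 3 SD from same-plate DMSO control mean in most replicates, usually higher, sometimes lower; inconclusive = repeat tests gave conflicting results; inactive = no significant difference from controls in most replicates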;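 also: slope of initial-normalized fluorescence between seconds 10 and 20 after thallium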
HEK counter2: counter-screen for KCC2 modulators: effect in parental HEK293 cells; shares compounds with Cl transport mod; thallium flux FluoZin-2 fluorescence slope; thallium flux slope at 10 µM; hit rate 33% among 3,700; AID 1718;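 active = thallium flux slope above the same plate's solvent-control mean plus 3 SD in both duplicate wells; inconclusive = duplicate wells that disagreed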;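 also: run without ouabain in cells lacking the KCC2 cotransporter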
Of the large screens only hits and unclear results are named; the others gave an inactive call (follow-up assays come after a bar, where shown).

O=S(NCc1ccccc1)C12CC3CC(CC(C3)C1)C2 (centres undefined)	none
Cc1nn(-c2ccccc2)nc1C(=O)Oc1cc(C(F)(F)F)nn1-c1ccccc1	none (no result: ABCG2 block, ROMK primary, PMI act satM6P, PMI activator, ABCB1 inh)
CC1(C)N(O)CC(c2cccs2)=[N+]1[O-]	Cl transport mod 2.9 | KCC2 sec1 inactive | KCC2 bumet counter inactive | KCC2 secondary2 inactive | HEK counter1 inactive | KCC2 ouabain inactive | HEK counter2 inactive
O=C(Nc1nnc(-c2ccccn2)o1)c1cccc(Cl)c1	Cl transport mod 10.8 | KCC2 sec1 inactive | KCC2 bumet counter 0.0152 | KCC2 secondary2 inactive | HEK counter1 0.0215 | KCC2 ouabain 0.0272 | HEK counter2 0.0219
C/C(CCc1ccccc1)=N/NC(=O)C(=O)NCc1ccccc1	none
O=S1(=O)C=C(SCc2cccc(Cl)c2)Nc2ccccc21	Cl transport mod -3.4 (no result: ROMK primary) | KCC2 sec1 inconclusive | KCC2 bumet counter inactive | KCC2 secondary2 inactive | HEK counter1 inactive | KCC2 ouabain 0.016 | HEK counter2 inactive
CC1=NN(c2ccccc2)C(=O)/C1=C/N(C)C	none (no result: ABCG2 block, ROMK primary, PMI act satM6P, PMI activator, ABCB1 inh)
NS(=O)(=O)c1ccc(NC(=O)NC2CCCCC2)cc1	Cl transport mod 3.21 (no result: ROMK primary) | KCC2 sec1 inactive | KCC2 bumet counter inactive | KCC2 secondary2 inactive | HEK counter1 inactive | KCC2 ouabain inactive | HEK counter2 inactive
O=C(Nc1nc(-c2nc3ccccc3s2)cs1)C1COc2ccccc2O1 (centres undefined)	Cl transport mod 2.55 (no result: ROMK primary) | KCC2 sec1 inactive | KCC2 bumet counter 0.00832 | KCC2 secondary2 inactive | HEK counter1 inconclusive | KCC2 ouabain inactive | HEK counter2 0.0112
COc1ccc(CC(=O)Nc2c3c(nn2-c2ccccc2C)CS(=O)C3)cc1 (centres undefined)	none
Cc1ccc(-n2nc(C)c3c(=O)[nH]c(C(F)(F)F)nc32)cc1	none
CCOc1cc(C2c3c(n[nH]c3C)C(=O)N2c2ccc(C)cc2)ccc1O (centres undefined)	none (no result: ROMK primary)
Cc1ccc(C(=O)NN2C(=O)/C(=C/c3cccn3C)SC2=S)cc1	none
COC(=O)c1nn(-c2ccc(Cl)cc2)c(=O)cc1Sc1ccccn1	none (no result: ROMK primary)
CCCC(=O)Nc1ccc2c(c1)nc(CCN1CCCCC1)n2C	none (no result: ABCG2 block, ROMK primary, PMI act satM6P, PMI activator, ABCB1 inh)
CCn1c(=S)[nH]c2cc(Cl)ccc21	Cl transport mod 10 (no result: ABCG2 block, PMI act satM6P, PMI activator, ABCB1 inh) | KCC2 sec1 inconclusive | KCC2 bumet counter 0.024 | KCC2 secondary2 inconclusive | HEK counter1 0.022 | KCC2 ouabain 0.031 | HEK counter2 0.019
Cn1c(C(=O)NCCCN2CCOCC2)cc2c(=O)n(C)c3ccccc3c21	none (no result: ROMK primary)
COc1ccc(-n2c(CN3CCN(c4ccccn4)CC3)nc3ccc([N+](=O)[O-])cc3c2=O)c(OC)c1	none
Cn1c(=O)[nH]c(=O)c2c1nc(N1CCOCC1)n2CC(=O)c1ccccc1	none
CCCCC(Sc1nc(N)c(NC(=O)c2ccc(OC)cc2)c(=O)[nH]1)C(=O)O (centres undefined)	none
CCOC(=O)c1cnc(SCc2cccc(C)c2)nc1N	none (no result: ROMK primary)
Cn1c(Sc2ccc(C(F)(F)F)cc2[N+](=O)[O-])nnc1-c1ccccc1	Cl transport mod -5.3 | KCC2 sec1 inactive | KCC2 bumet counter inactive | KCC2 secondary2 inactive | HEK counter1 inactive | KCC2 ouabain inactive | HEK counter2 inactive
Cc1ccc(C(=O)CSc2nnc(-c3ccco3)n2C)cc1	Cl transport mod -4.7 | KCC2 sec1 0.0058 | KCC2 bumet counter inactive | KCC2 secondary2 inactive | HEK counter1 inactive | KCC2 ouabain 0.015 | HEK counter2 inactive
CC(/C=N/n1c(-c2ccccn2)n[nH]c1=S)=C\c1ccccc1	Cl transport mod 8.38 (no result: ABCG2 block, ROMK primary, PMI act satM6P, PMI activator, ABCB1 inh) | KCC2 sec1 inactive | KCC2 bumet counter 0.0289 | KCC2 secondary2 inactive | HEK counter1 0.0129 | KCC2 ouabain inconclusive | HEK counter2 inactive
O=C1/C(=C\c2ccco2)NC(=S)N1c1ccccc1	Cl transport mod 15 | KCC2 sec1 0.0146 | KCC2 bumet counter 0.0332 | KCC2 secondary2 inactive | HEK counter1 0.0182 | KCC2 ouabain inconclusive | HEK counter2 0.0125
CCN(c1ccccc1)S(=O)(=O)c1ccc(OC)c(OC)c1	none
O=C(Nc1ccccc1)c1ccccc1NS(=O)(=O)c1ccc(Cl)s1	none (no result: ROMK primary, Cl transport mod)
C/C(=N\N=C(N)N)c1cccc([N+](=O)[O-])c1	none (no result: ROMK primary)
Nc1nonc1C(=O)NCCNS(=O)(=O)c1ccc(Br)cc1	none (no result: ROMK primary, Cl transport mod)
CC(NC(=O)Cc1cccs1)c1ccc2c(c1)OCO2 (centres undefined)	Cl transport mod 1.69 (no result: ROMK primary) | KCC2 sec1 inactive | KCC2 bumet counter inactive | KCC2 secondary2 inactive | HEK counter1 inactive | KCC2 ouabain inactive | HEK counter2 inactive
O=c1cc(-c2ccccc2)[nH]n1-c1nc2ccccc2s1	Cl transport mod 14.1 (no result: ROMK primary) | KCC2 sec1 inactive | KCC2 bumet counter 0.0367 | KCC2 secondary2 inconclusive | HEK counter1 0.025 | KCC2 ouabain 0.0402 | HEK counter2 0.0166
Cc1nn(-c2ccccc2)nc1C(=O)NNC(=O)c1ccc(C(F)(F)F)cc1	Cl transport mod 22 (no result: ABCG2 block, PMI act satM6P, PMI activator, ABCB1 inh) | KCC2 sec1 0.023 | KCC2 bumet counter 0.097 | KCC2 secondary2 inactive | HEK counter1 0.035 | KCC2 ouabain 0.055 | HEK counter2 0.017
CC(C)N(Cc1nc(-c2ccccc2)no1)C(=O)CN(C)S(=O)(=O)c1ccc(Br)cc1	none (no result: ROMK primary) | KCC2 sec1 inactive | KCC2 bumet counter inactive | KCC2 secondary2 inactive | HEK counter1 inactive | KCC2 ouabain inactive | HEK counter2 inactive
